The source made the active and inactive calls. The rule behind the calls is not given here.
Legend:
[1] = system: Human immunodeficiency virus 1; experiment: Antiviral activity against multidrug-resistant HIV1 106-PR infected in HEK293T cells assessed as inhibition of viral replication after 4 days by beta-galactosidase reporter gene assay; format: functional, organism-based; conditions: Human immunodeficiency virus 1, 106-PR, HEK-293T, 96 h
In short: (§1)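 HEK293T transfected with proviral DNA (wild-type NL4-3 CXCR4-tropic or NL-AD87 CCR5-tropic, or multiresistant 106-PR protease-inhibitor or 695-RT RT-inhibitor mutants), then co-cultured 4 days with HeLa-SxR5 reporter cells (CD4, CCR5, endogenous CXCR4, LTR-LacZ) plus test substance; DMEM/10% FBS, 37 °C, 7% CO2. β-galactosidase colorimetric read at 405 nm, normalized to plate controls; EC50 from fitted dose-response curves.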

[2] = system: Human immunodeficiency virus 1; experiment: Resistance factor, ratio of EC50 for multidrug-resistant HIV1 106-PR infected in HEK293T cells to wildtype HIV1 infected in HEK293T cells; format: functional, HEK-293T
In short: (§2)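 Resistance factor = EC50 against mutant virus (106-PR or 695-RT) divided by EC50 against wild-type; EC50s from 4-day HEK293T-transfection/HeLa-SxR5 co-culture with β-galactosidase read-out (405 nm), normalized to plate controls, curve-fitted.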

[3] = system: Human immunodeficiency virus 1; experiment: Resistance factor, ratio of EC50 for multidrug-resistant HIV1 695-RT infected in HEK293T cells to wildtype HIV1 infected in HEK293T cells; format: functional, HEK-293T; in short: as §2
[4] = system: Human immunodeficiency virus 1; experiment: Antiviral activity against CXCR4-tropic HIV1 NL4-3 infected in HEK293T cells assessed as inhibition of viral replication after 4 days by beta-galactosidase reporter gene assay; format: functional, organism-based; conditions: Human immunodeficiency virus 1, NL4-3, HEK-293T, 96 h; in short: as §1
PBMC [5] = experiment: Upregulation of CD69 expression in PHA- and IL-2-stimulated human PBMC membranes at 20 nM after 48 hrs by flow cytometric analysis; format: functional, cell-based
In short: (§3)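 Healthy-donor PBMCs at 1 × 10^6 cells/mL in RPMI/10% FBS, activated 48 h with PHA 2.5 μg/mL and IL-2 300 IU/mL, then treated 48 h with 20 nM compound or vehicle (0.25% DMSO, 100 IU/mL IL-2). Sampled at 0, 2, 5, 24, 48 h; stained 40 min at 4 °C with FITC anti-CXCR4 or anti-CCR5, or PE anti-CD69, plus isotype controls; flow cytometry, % cells expressing each receptor.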

PBMC [6] = experiment: Down-regulation of CXCR4 expression in PHA- and IL-2-stimulated human PBMC membranes at 20 nM after 48 hrs by flow cytometric analysis; format: functional, cell-based; in short: as §3
[7] = system: Human immunodeficiency virus 1; experiment: Antiviral activity against wild type Human immunodeficiency virus 1 NL4-3 pseudotyped with VSV envelope infected in human HeLa-SxR5 cells assessed as inhibition of viral replication after 3 days by beta-galactosidase assay; format: functional, organism-based
In short: (§4)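 Pseudoparticles made by cotransfecting HEK293T with env-defective NL4-3 provirus plus plasmid for full-length NL4-3 Env or VSV envelope; supernatants harvested 2 days post-transfection, cleared by low-speed spin, used to transduce HeLa-SxR5 with or without compound at increasing concentrations; β-galactosidase activity measured 3 days later; means ± standard deviation.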

[8] = system: Human immunodeficiency virus 1; experiment: Antiviral activity against CCR5-tropic HIV1 NL-AD87 infected in HEK293T cells assessed as inhibition of viral replication after 4 days by beta-galactosidase reporter gene assay; format: functional, organism-based; conditions: Human immunodeficiency virus 1, NL-AD87, HEK-293T, 96 h; in short: as §1
HEK-293T = experiment: Cytotoxicity against human HEK293T cells after 4 days by Alamar blue assay; format: cell-based; conditions: 96 h
In short: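 Same culture set-up as the anti-HIV assay (HEK293T with HeLa-SxR5, DMEM/10% FBS, 37 °C, 7% CO2) but with no proviral DNA transfected; viability read with AlamarBlue after 4 days.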

[9] = system: Human immunodeficiency virus 1; experiment: Antiviral activity against wild type Human immunodeficiency virus 1 NL4-3 pseudotyped with HIV envelope infected in human HeLa-SxR5 cells assessed as inhibition of viral replication after 3 days by beta-galactosidase assay; format: functional, organism-based; in short: as §4
PBMC [10] = experiment: Down-regulation of CCR5 expression in PHA- and IL-2-stimulated human PBMC membranes at 20 nM after 48 hrs by flow cytometric analysis; format: functional, cell-based; in short: as §3
[11] = system: Human immunodeficiency virus 1; experiment: Antiviral activity against multidrug-resistant HIV1 695-RT infected in HEK293T cells assessed as inhibition of viral replication after 4 days by beta-galactosidase reporter gene assay; format: functional, organism-based; conditions: Human immunodeficiency virus 1, 695-RT, HEK-293T, 96 h; in short: as §1
[12] = system: Human immunodeficiency virus 1; experiment: Antiviral activity against wild type Human immunodeficiency virus 1 NL4-3 pseudotyped with VSV envelope infected in human HeLa-SxR5 cells assessed as inhibition of viral replication at 65 nM after 3 days by beta-galactosidase assay; format: functional, organism-based; in short: as §4
[13] = system: Human immunodeficiency virus 1; experiment: Antiviral activity against wild type Human immunodeficiency virus 1 NL4-3 pseudotyped with HIV envelope infected in human HeLa-SxR5 cells assessed as inhibition of viral replication at 65 nM after 3 days by beta-galactosidase assay; format: functional, organism-based
In short: (§5)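 HEK293T cells cotransfected with an envelope-defective NL4-3-derived provirus plus a plasmid expressing full-length NL4-3 HIV envelope. Supernatants were harvested 2 days post-transfection, spun at low speed to clear debris, and used to transduce HeLa-SxR5 reporter cells (CD4/CCR5, endogenous CXCR4, HIV-LTR-LacZ) with or without compound. β-galactosidase was read colorimetrically at 405 nm 3 days later and normalised to positive and negative control wells as percent inhibition.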

[14] = system: Human immunodeficiency virus 1; experiment: Antiviral activity against wild type Human immunodeficiency virus 1 NL4-3 pseudotyped with HIV envelope infected in human HeLa-SxR5 cells assessed as inhibition of viral replication at 300 nM after 3 days by beta-galactosidase assay; format: functional, organism-based; in short: as §5
[15] = system: Human immunodeficiency virus 1; experiment: Antiviral activity against wild type Human immunodeficiency virus 1 NL4-3 pseudotyped with VSV envelope infected in human HeLa-SxR5 cells assessed as inhibition of viral replication at 300 nM after 3 days by beta-galactosidase assay; format: functional, organism-based; in short: as §4

| Compound | EC50 [1] | Ratio EC50 [2] | Ratio EC50 [3] | EC50 [4] | EC50 [8] | Activity (HEK-293T) | EC50 [11] | other results |
| --- | --- | --- | --- | --- | --- | --- | --- | --- |
| COC(=O)N[C@H](C(=O)N[C@@H](Cc1ccccc1)[C@@H](O)CN(Cc1ccc(-c2ccccn2)cc1)NC(=O)[C@@H](NC(=O)OC)C(C)(C)C)C(C)(C)C [ATAZANAVIR] | 324 nM | 7 | – | – | – | – | – | – |
| C=C(C)[C@]12C[C@@H](C)[C@@]34O[C@](c5ccccc5)(O[C@@H]1[C@@H]3[C@@H]1O[C@]1(CO)[C@@H](O)[C@]1(O)C(=O)C(C)=C[C@H]14)O2 [DAPHNETOXIN] | 22 nM | 1 | 1 | 16.2 nM | 26.7 nM | Non-toxic | 21 nM | Activity (PBMC [5]): Active; Activity (PBMC [6]): Active; inhibition [7]: Dose-dependent effect; inhibition [9]: Dose-dependent effect; Activity (PBMC [10]): Active |
| CC(C)CN(C[C@@H](O)[C@H](Cc1ccccc1)NC(=O)O[C@H]1CO[C@H]2OCC[C@H]21)S(=O)(=O)c1ccc(N)cc1 [DARUNAVIR] | 13700 nM | >300 | – | – | – | – | – | – |
| O=C1Nc2ccc(Cl)cc2[C@@](C#CC2CC2)(C(F)(F)F)O1 [EFAVIRENZ] | – | – | 222 | – | – | – | 889 nM | inhibition [12]: Active; inhibition [13]: Active |
| C=C(C)[C@]12C[C@@H](C)[C@@]34O[C@](/C=C/C=C/CCCCC)(O[C@@H]1[C@@H]3[C@@H]1O[C@]1(CO)[C@@H](O)[C@]1(O)C(=O)C(C)=C[C@H]14)O2 [EXCOECARIA TOXIN] | – | – | – | 1080 nM | 1570 nM | Non-toxic | – | – |
| C=C(C)[C@@]12O[C@@]3(c4ccccc4)O[C@@H]1[C@@H]1[C@@H]4O[C@]4(CO)[C@@H](O)[C@]4(O)C(=O)C(C)=C[C@H]4[C@@]1(O3)[C@H](C)[C@H]2OC(=O)/C=C/c1ccccc1 [GNIDICIN] | – | – | – | 8.6 nM | 17.6 nM | Non-toxic | – | – |
| C=C(C)C12OC3(c4ccccc4)OC1[C@@H]1[C@@H]4O[C@]4(CO)[C@@H](O)[C@]4(O)C(=O)C(C)=C[C@H]4C1(O3)[C@H](C)[C@H]2OC(=O)/C=C/C=C/C=C/CCC (stereo not given in full) [GNIDITRIN] | – | – | – | 74 nM | 133 nM | Non-toxic | – | – |
| Nc1ccn([C@@H]2CS[C@H](CO)O2)c(=O)n1 [LAMIVUDINE] | – | – | >300 | – | – | – | > 20000 nM | – |
| Cc1cccc(C)c1OCC(=O)N[C@@H](Cc1ccccc1)[C@@H](O)C[C@H](Cc1ccccc1)NC(=O)[C@H](C(C)C)N1CCCNC1=O [LOPINAVIR] | 160 nM | 10 | – | – | – | – | – | – |
| CC(C)(C)NC(=O)[C@@H]1C[C@@H]2CCCC[C@@H]2CN1C[C@@H](O)[C@H](Cc1ccccc1)NC(=O)[C@H](CC(N)=O)NC(=O)c1ccc2ccccc2n1 [SAQUINAVIR] | 12 nM | 1 | – | – | – | – | – | – |
| Cc1cn([C@H]2C[C@H](N=[N+]=[N-])[C@@H](CO)O2)c(=O)[nH]c1=O [ZIDOVUDINE] | 6 nM | – | 11 | – | – | – | 200 nM | – |
| enfuvirtide | – | – | – | – | – | – | – | inhibition [14]: Active; inhibition [15]: inactive |

From ChEMBL document CHEMBL2021767, “Library-based discovery and characterization of daphnane diterpenes as potent and selective HIV inhibitors in Daphne gnidium” (J Nat Prod, 2012)
